# Active and inactive are the calls of the source. No cut-off for these calls is given here.
# Tests used:
# A549 = assay: Cytotoxicity against human A549 cells after 72 hrs by sulforhodamine B assay; assay type: functional, cell-based; conditions: A549, 72 h
# How it was run: (§1)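 Cells seeded and cultured overnight, then treated with increasing compound concentrations for 72 h. Fixed with 10% TCA, stained with sulforhodamine B, dye dissolved in 10 mM Tris-HCl, read at 515 nm. Inhibition taken relative to untreated control. IC50 by the Logit method; triplicate experiments.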
# [1] = Solubility of the compound in PBS buffer at PH 7.4 after 24 hrs by UV-Visible spectrophotometry; assay type: physicochemical
# DNA [2] = assay: Binding affinity to calf thymus DNA assessed as intercalation at 20 uM after 2 hrs by circular dichroism spectrophotometry; assay type: nucleic-acid assay; conditions: Bos taurus
# How it was run: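 Calf thymus DNA (100 µM) was incubated with compound (20 µM) in Tris-HCl buffer for 2 h at 25 °C. CD spectra were then analysed over 230–300 nm.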
# [3] = target: Platelet-derived growth factor receptor beta (Homo sapiens, UniProt P09619); assay: Inhibition of PDGFRbeta (unknown origin) using poly (Glu, Tyr)4:1 as substrate by ELISA
# Platelet-derived growth factor receptor beta, sequence (P09619 whole entry): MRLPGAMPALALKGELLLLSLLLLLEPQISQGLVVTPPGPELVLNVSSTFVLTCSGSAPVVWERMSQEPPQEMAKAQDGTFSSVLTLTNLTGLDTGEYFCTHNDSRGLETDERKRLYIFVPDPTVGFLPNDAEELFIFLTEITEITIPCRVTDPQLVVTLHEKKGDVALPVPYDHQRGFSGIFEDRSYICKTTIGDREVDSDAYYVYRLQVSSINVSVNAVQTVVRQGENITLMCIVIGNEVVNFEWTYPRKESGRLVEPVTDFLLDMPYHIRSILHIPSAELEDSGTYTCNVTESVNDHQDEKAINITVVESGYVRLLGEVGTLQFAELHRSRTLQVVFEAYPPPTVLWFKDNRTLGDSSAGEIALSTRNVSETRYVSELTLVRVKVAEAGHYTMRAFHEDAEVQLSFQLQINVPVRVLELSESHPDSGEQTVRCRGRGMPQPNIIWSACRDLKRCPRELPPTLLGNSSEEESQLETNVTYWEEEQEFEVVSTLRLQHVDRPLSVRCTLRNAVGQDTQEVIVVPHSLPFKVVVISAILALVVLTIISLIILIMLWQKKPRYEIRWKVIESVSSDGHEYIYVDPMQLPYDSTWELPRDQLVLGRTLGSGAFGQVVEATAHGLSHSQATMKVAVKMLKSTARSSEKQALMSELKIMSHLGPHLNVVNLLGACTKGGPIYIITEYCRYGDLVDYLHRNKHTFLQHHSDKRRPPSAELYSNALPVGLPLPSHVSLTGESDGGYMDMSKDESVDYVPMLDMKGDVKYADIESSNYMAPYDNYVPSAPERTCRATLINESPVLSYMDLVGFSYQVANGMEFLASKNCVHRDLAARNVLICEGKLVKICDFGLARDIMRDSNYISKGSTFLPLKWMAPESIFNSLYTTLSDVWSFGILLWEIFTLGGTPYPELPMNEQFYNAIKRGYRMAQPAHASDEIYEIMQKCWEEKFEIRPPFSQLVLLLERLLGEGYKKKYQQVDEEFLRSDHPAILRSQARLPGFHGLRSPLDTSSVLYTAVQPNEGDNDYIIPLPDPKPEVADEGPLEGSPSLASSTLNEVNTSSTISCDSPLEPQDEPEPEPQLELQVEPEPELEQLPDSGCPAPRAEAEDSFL
# HL-60 = assay: Cytotoxicity against human HL60 cells after 72 hrs by MTT assay; assay type: functional, cell-based; conditions: HL-60, 72 h
# How it was run: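 HL60 cells were treated with increasing compound concentrations for 72 h. MTT was then added for 4 h. Cells were lysed overnight at 37 °C in 10% SDS–5% isobutanol–12 mM HCl and read at 570 nm. Inhibition taken relative to control. IC50 by the Logit method; triplicate experiments.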
# [4] = Cytotoxicity against human GES-1 cells after 72 hrs by sulforhodamine B assay; assay type: cell-based; conditions: GES1, 72 h; how it was run: as §1
# [5] = target: Platelet-derived growth factor receptor alpha (Homo sapiens, UniProt P16234); assay: Inhibition of PDGFRalpha (unknown origin) using poly (Glu, Tyr)4:1 as substrate by ELISA
# How it was run: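 ELISA on wells precoated with 2.5 µg/well poly(Glu,Tyr) 4:1. Reaction buffer was 50 mM HEPES pH 7.4, 20 mM MgCl2, 0.1 mM Na3VO4, 1 mM DTT, with 10 µM ATP; the reaction was started by adding kinase and run 1 h at 37 °C. Phosphotyrosine detected with PY99 and HRP anti-mouse IgG, o-phenylenediamine development, read at 490 nm.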
# [6] = Cytotoxicity against human LO2 cells after 72 hrs by sulforhodamine B assay; assay type: cell-based; conditions: L02, 72 h; how it was run: as §1
# [7] = target: DNA topoisomerase 2-alpha (Homo sapiens) (UniProt P11388); assay: Inhibition of human topoisomerase 2 alpha-mediated decatenation of kinetoplast DNA at 100 uM after 30 mins by agarose gel electrophoresis in presence of ATP relative to control
# DNA topoisomerase 2-alpha (Homo sapiens), sequence (P11388 whole entry): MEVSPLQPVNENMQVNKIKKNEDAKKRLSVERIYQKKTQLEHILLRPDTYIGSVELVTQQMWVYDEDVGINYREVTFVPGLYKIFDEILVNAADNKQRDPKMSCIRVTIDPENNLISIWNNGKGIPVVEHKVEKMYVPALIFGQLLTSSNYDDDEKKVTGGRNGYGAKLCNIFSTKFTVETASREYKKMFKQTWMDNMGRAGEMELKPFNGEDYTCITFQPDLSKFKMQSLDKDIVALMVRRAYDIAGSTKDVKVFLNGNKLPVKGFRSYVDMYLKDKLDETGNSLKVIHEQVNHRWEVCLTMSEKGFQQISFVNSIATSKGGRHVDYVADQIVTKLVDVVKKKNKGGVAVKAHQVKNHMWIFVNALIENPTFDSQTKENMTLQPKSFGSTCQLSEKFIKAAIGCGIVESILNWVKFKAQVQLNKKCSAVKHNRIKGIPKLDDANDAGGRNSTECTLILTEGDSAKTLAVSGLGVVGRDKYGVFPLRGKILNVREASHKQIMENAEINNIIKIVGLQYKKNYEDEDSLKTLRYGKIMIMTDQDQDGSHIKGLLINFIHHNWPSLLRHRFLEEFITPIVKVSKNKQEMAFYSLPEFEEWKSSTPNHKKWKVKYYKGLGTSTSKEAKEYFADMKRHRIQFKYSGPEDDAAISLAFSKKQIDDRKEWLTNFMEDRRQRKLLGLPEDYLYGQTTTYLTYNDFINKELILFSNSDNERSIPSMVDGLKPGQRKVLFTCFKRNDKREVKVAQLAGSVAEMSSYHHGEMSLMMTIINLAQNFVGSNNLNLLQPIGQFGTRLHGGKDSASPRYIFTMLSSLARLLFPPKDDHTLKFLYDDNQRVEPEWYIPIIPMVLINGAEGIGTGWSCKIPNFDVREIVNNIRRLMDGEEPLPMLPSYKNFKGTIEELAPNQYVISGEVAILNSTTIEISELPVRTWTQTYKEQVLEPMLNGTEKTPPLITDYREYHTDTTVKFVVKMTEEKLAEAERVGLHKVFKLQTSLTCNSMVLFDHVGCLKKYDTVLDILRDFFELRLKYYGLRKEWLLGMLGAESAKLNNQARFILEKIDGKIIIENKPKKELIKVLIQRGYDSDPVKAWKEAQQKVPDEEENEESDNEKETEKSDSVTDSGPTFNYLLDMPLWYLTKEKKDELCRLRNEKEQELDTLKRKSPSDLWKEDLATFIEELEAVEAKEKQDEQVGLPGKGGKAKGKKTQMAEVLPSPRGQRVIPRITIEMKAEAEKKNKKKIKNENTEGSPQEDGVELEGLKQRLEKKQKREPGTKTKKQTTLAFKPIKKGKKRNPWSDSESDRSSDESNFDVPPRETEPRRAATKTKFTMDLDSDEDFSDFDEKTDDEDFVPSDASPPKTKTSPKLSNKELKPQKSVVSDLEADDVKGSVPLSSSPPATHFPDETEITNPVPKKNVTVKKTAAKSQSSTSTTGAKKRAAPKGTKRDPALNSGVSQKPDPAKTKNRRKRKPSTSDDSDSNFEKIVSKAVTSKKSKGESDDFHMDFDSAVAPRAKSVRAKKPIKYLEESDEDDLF
# How it was run: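 ATP-dependent decatenation of 0.1 µg kinetoplast DNA by 1 unit of human topo IIα. Incubated 30 min at 37 °C in 50 mM Tris-HCl pH 8.0, 150 mM NaCl, 10 mM MgCl2, 2 mM ATP, 0.5 mM DTT. Gel images quantified by densitometry.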
# DNA [8] = assay: Binding affinity to calf thymus DNA assessed as intercalation at 10 uM after 1 hr by fluorescence spectrophotometry; assay type: nucleic-acid assay; conditions: Bos taurus
# How it was run: (§2)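 Fluorescence spectra were recorded at 25 °C. Compound was present at 10 µM with calf thymus DNA at 0–80 µM, in 20 mM Tris-HCl (pH 7.5) containing 1% DMSO.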
# [9] = target: Vascular endothelial growth factor receptor 2 (Homo sapiens, UniProt P35968); assay: Inhibition of KDR (unknown origin) using poly (Glu, Tyr)4:1 as substrate by ELISA
# Vascular endothelial growth factor receptor 2, sequence (P35968 whole entry): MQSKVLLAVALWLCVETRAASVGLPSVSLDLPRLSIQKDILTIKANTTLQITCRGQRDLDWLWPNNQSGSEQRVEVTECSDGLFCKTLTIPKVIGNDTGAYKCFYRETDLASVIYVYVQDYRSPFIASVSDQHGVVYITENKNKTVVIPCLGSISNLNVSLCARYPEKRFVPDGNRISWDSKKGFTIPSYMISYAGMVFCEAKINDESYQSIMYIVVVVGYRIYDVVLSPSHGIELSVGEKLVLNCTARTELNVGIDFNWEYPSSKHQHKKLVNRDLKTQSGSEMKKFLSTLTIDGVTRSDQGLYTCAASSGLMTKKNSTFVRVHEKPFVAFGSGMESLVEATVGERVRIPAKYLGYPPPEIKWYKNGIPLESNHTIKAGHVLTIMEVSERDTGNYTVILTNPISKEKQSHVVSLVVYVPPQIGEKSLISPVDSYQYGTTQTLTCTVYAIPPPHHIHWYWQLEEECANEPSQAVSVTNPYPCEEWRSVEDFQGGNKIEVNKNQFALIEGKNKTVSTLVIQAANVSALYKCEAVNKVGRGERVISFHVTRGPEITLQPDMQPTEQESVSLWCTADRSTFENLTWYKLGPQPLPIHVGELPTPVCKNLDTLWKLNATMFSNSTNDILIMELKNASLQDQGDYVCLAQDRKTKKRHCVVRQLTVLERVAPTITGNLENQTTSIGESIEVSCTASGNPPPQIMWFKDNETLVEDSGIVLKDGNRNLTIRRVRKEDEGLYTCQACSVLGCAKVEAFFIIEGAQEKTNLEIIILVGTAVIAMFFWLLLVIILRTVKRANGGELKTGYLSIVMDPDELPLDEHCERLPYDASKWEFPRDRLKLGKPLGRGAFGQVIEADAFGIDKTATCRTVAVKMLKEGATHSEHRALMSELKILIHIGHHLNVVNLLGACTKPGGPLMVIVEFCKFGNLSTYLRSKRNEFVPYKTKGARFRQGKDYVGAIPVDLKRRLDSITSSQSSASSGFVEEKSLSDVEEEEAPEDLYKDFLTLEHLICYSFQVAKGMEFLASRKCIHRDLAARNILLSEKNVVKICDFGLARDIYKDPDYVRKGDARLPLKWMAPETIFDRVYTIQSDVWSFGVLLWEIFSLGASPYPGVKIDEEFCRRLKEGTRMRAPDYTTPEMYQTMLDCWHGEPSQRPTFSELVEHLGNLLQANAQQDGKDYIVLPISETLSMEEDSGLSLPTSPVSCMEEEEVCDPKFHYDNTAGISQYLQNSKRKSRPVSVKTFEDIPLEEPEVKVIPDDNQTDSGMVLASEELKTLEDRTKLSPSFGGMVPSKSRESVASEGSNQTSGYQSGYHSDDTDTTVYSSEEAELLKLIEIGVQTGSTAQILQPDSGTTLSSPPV
# MDA-MB-231 = assay: Cytotoxicity against human MDA-MB-231 cells after 72 hrs by sulforhodamine B assay; assay type: functional, cell-based; conditions: MDA-MB-231, 72 h; how it was run: as §1
# [10] = target: T1, Fibroblast growth factor receptor 1 (Homo sapiens, UniProt P11362); assay: Inhibition of FGFR1 (unknown origin) using poly (Glu, Tyr)4:1 as substrate by ELISA
# Target sequence in this assay (P11362 whole entry): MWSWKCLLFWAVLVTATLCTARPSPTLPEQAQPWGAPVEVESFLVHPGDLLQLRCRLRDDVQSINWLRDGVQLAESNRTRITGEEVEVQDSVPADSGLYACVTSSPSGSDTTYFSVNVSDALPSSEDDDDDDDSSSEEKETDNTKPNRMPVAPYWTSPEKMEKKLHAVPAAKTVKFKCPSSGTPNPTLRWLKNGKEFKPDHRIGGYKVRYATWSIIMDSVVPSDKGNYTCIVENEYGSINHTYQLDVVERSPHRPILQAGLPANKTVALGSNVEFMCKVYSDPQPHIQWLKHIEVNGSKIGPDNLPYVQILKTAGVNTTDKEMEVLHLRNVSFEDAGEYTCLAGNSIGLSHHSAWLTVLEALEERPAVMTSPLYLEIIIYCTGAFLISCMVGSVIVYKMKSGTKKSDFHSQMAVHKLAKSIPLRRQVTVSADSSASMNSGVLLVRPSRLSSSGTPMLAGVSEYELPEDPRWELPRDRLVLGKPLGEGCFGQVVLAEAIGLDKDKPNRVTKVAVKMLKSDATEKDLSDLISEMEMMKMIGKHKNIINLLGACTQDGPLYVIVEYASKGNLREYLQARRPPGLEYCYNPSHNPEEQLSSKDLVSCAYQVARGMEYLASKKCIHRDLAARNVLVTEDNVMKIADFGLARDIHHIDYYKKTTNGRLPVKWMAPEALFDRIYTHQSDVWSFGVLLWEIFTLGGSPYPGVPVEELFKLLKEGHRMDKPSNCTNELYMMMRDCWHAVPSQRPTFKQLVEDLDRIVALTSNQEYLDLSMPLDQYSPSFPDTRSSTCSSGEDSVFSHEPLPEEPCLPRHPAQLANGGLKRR
# [11] = Antiangiogenic activity in human HMEC1 cells assessed as growth inhibition at 40 uM after 72 hrs by SRB assay; assay type: functional; conditions: HMEC-1, 72 h, read-out: GI
# How it was run: (§3)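 HMEC-1 cells seeded and cultured overnight, then exposed to graded compound concentrations for 72 h. Cells were fixed with 10% trichloroacetic acid and stained with sulforhodamine B. Dye was dissolved in 10 mM Tris-HCl and read at 515 nm. Inhibition = (1 − A515 treated/A515 control) × 100%.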
# [12] = Antiangiogenic activity in human HMEC1 cells assessed as growth inhibition at 20 uM after 72 hrs by SRB assay; assay type: functional; conditions: HMEC-1, 72 h, read-out: GI; how it was run: as §3
# HMEC-1 [13] = assay: Antiangiogenic activity in human HMEC1 cells assessed as growth inhibition after 72 hrs by SRB assay; assay type: functional, cell-based; how it was run: as §3
# HMEC-1 [14] = assay: Antiangiogenic activity in human HMEC1 cells assessed as growth inhibition at <= 10 uM after 72 hrs by SRB assay; assay type: functional, cell-based; how it was run: as §3
# HMEC-1 [15] = assay: Antiangiogenic activity in human HMEC1 cells assessed as inhibition of serum-stimulated tube formation after 8 hrs by matrigel assay; assay type: functional, cell-based
# How it was run: (§4)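 Matrigel was set in 96-well plates (37 °C, 1 h) and seeded with HMEC-1 at 1 × 10⁵ cells/mL. Cells were cultured 8 h at 37 °C in MCDB131 with 20% FBS containing compound or control. Tubes were counted in five random fields by phase-contrast microscopy. Inhibition = [1 − tubes compound/tubes control] × 100%; mean ± SD, n = 3.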
# [16] = Antiangiogenic activity in human HMEC1 cells assessed as inhibition of serum-stimulated tube formation at 5 uM after 8 hrs by matrigel assay relative to control; assay type: functional; conditions: HMEC-1, 8 h; how it was run: as §4
# [17] = Antimigratory activity against human HMEC1 cells at 5 uM after 6 hrs by transwell Boyden chamber assay relative to control; assay type: functional; conditions: HMEC-1, 6 h
# How it was run: (§5)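 HMEC-1 suspension (5 × 10⁵ cells/mL) with compound or control was placed in the upper compartment of a transwell Boyden chamber. The lower compartment held MCDB131 with 20% FBS plus the same compound concentration. After 6 h at 37 °C, migrated cells were quantified by absorbance. Inhibition = [1 − (A compound − A blank)/(A control − A blank)] × 100%; mean ± SD, n = 3.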
# [18] = Antimigratory activity against human HMEC1 cells at 10 uM after 6 hrs by transwell Boyden chamber assay relative to control; assay type: functional; conditions: HMEC-1, 6 h; how it was run: as §5
# [19] = target: T1, Fibroblast growth factor receptor 1; assay: Inhibition of FGFR1 in human HMEC1 cells assessed as reduction of bFGF-induced FGFR1 phosphorylation at Tyr 653/654 at 1.25 to 2.5 uM incubated for 10 hrs prior to bFGF challenge measured after 10 mins by Western blotting analysis; assay type: cell-based
# How it was run: (§6)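 HMEC-1 cells were plated at 3 × 10⁵ cells/well and serum-starved 24 h. Cells were exposed to compound (10 h per the results text; methods state 12 h), then stimulated with 50 ng/mL bFGF for 10 min at 37 °C. Whole-cell lysates were run on 10% SDS-PAGE and blotted with antibodies to phospho-FGFR1, phospho-Erk and phospho-AKT, with GAPDH as loading control.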
# [20] = Antiangiogenic activity in human HMEC1 cells assessed as inhibition of serum-stimulated tube formation at 10 uM after 8 hrs by matrigel assay relative to control; assay type: functional; conditions: HMEC-1, 8 h; how it was run: as §4
# HMEC-1 [21] = assay: Antimigratory activity against human HMEC1 cells after 6 hrs by transwell Boyden chamber assay; assay type: functional, cell-based; how it was run: as §5
# [22] = target: T1, Fibroblast growth factor receptor 1; assay: Inhibition of FGFR1 in human HMEC1 cells assessed as reduction of bFGF-induced Erk1/2 phosphorylation at Thr 202/204 at 1.25 to 2.5 uM incubated for 10 hrs prior to bFGF challenge measured after 10 mins by Western blotting analysis; assay type: cell-based; how it was run: as §6
# [23] = target: T1, Fibroblast growth factor receptor 1; assay: Inhibition of FGFR1 in human HMEC1 cells assessed as reduction of bFGF-induced AKT phosphorylation at Ser 473 at 1.25 to 5 uM incubated for 10 hrs prior to bFGF challenge measured after 10 mins by Western blotting analysis; assay type: cell-based; how it was run: as §6
# [24] = target: T1, Fibroblast growth factor receptor 1; assay: Inhibition of FGFR1 in human HMEC1 cells assessed as inhibition of bFGF-induced FGFR1 phosphorylation at Tyr 653/654 incubated for 10 hrs prior to bFGF challenge measured after 10 mins by Western blotting analysis; assay type: cell-based; how it was run: as §6
# DNA [25] = assay: Binding affinity to calf thymus DNA assessed as intercalation after 1 hr by fluorescence spectrophotometric analysis; assay type: nucleic-acid assay; conditions: Bos taurus; how it was run: as §2
Compound,solubility at 24 h [1] [µM],Activity (DNA [2]),IC50 [3] [µM],IC50 [5] [µM],inhibition [7] [%],Activity (DNA [8]),IC50 [9] [µM],IC50 [10] [µM],IC50 (A549) [µM],IC50 (HL-60) [µM],IC50 [4] [µM],IC50 [6] [µM],IC50 (MDA-MB-231) [µM],other results
CCCCCCCCCCCCCCCCN1C(=O)c2cccc3c(NCCNCCN(C)C)ccc(c23)C1=O,16,inactive,> 50,> 50,97.3,inactive,> 100,> 100,31.3,24.5,> 50,> 50,17.7,
CN(C)CCNCCNc1ccc2c3c(cccc13)C(=O)N(C)C2=O,78400,inactive,> 100,> 100,97.1,inactive,> 100,> 100,24.5,7.8,> 50,13.6,7.9,Kb (DNA [25]): 1.3 ×10⁵ /M
CCN1C(=O)c2cccc3c(NCCNCCN(C)C)ccc(c23)C1=O,46700,inactive,> 100,> 100,86.7,,> 100,> 100,31.4,17,> 50,> 50,24.3,
CN(C)CCN1C(=O)c2cccc3cc(N)cc(c23)C1=O [AMONAFIDE],,,,,97.5,inactive,,,3.2,0.9,21.6,13.8,4.4,Kb (DNA [25]): 2.1 ×10⁵ /M

# The next lines start with results.
solubility at 24 h [1] [µM],Activity (DNA [2]),IC50 [3] [µM],IC50 [5] [µM],inhibition [7] [%],Activity (DNA [8]),IC50 [9] [µM],IC50 [10] [µM],Compound,IC50 (A549) [µM],IC50 (HL-60) [µM],IC50 [4] [µM],IC50 [6] [µM],IC50 (MDA-MB-231) [µM],other results
264,inactive,> 50,> 100,99.8,inactive,48.9,18.1,CCCCCCCCN1C(=O)c2cccc3c(NCCNCCN(C)C)ccc(c23)C1=O,7.8,2.1,> 50,> 50,8.6,inhibition of growth at 40 µM [11]: 99%; inhibition of growth at 20 µM [12]: 68%; growth inhibition (GI) (HMEC-1 [13]): Dose-dependent effect; growth inhibition (GI) (HMEC-1 [14]): inactive; inhibition (HMEC-1 [15]): Dose-dependent effect; inhibition at 5 µM [16]: 30%; inhibition at 5 µM [17]: 55%; inhibition at 10 µM [18]: 70%; inhibition [19]: Active; inhibition at 10 µM [20]: 70%; inhibition (HMEC-1 [21]): Dose-dependent effect; inhibition [22]: Active; inhibition [23]: Active; inhibition [24]: Dose-dependent effect
63,inactive,> 50,26.2,96.6,,27.6,28.8,CCCCCCCCCCCCN1C(=O)c2cccc3c(NCCNCCN(C)C)ccc(c23)C1=O,19.1,1.8,> 50,> 50,6.6,
430,inactive,> 100,> 100,94.3,,> 100,> 100,CCCCCCN1C(=O)c2cccc3c(NCCNCCN(C)C)ccc(c23)C1=O,9.8,1.5,46,> 50,6.1,
15400,inactive,> 100,> 100,90.2,,> 100,> 100,CCCCN1C(=O)c2cccc3c(NCCNCCN(C)C)ccc(c23)C1=O,21.4,5.8,> 50,> 50,10.5,

# — ChEMBL document CHEMBL2407039 (Eur J Med Chem, 2013)
